The values that follow come from ChEMBL document CHEMBL4765459, “Synthesis and bioactivity of phenyl substituted furan and oxazole carboxylic acid derivatives as potential PDE4 inhibitors” (Eur J Med Chem, 2020).

Experiment [1] has as its target T1, 3',5'-cyclic-AMP phosphodiesterase 4B (Homo sapiens, UniProt Q07343). Nature of the experiment: Inhibition of human U-937 cells derived PDE4B using [3H] cAMP as substrate measured after 30 mins. Put shortly: (§1)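 Enzyme from human monocyte-derived U937 cells, stored at −20 °C and diluted in triple-distilled water containing BSA. Substrate was [3H]cAMP (300,000 dpm/assay) in 100 mmol/L Tris-HCl pH 8.0 with 5 mmol/L EGTA. Compound added in DMSO. Incubation 30 min at 30 °C. Duplicates run at several compound concentrations.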

The target of experiment [2] is 3',5'-cyclic-AMP phosphodiesterase 4D (Homo sapiens, UniProt Q08499). The experiment in a line: Inhibition of human U-937 cells derived PDE4D using [3H] cAMP as substrate measured after 30 mins. Put shortly: as §1
3',5'-cyclic-AMP phosphodiesterase 4D, sequence (Q08499 whole entry): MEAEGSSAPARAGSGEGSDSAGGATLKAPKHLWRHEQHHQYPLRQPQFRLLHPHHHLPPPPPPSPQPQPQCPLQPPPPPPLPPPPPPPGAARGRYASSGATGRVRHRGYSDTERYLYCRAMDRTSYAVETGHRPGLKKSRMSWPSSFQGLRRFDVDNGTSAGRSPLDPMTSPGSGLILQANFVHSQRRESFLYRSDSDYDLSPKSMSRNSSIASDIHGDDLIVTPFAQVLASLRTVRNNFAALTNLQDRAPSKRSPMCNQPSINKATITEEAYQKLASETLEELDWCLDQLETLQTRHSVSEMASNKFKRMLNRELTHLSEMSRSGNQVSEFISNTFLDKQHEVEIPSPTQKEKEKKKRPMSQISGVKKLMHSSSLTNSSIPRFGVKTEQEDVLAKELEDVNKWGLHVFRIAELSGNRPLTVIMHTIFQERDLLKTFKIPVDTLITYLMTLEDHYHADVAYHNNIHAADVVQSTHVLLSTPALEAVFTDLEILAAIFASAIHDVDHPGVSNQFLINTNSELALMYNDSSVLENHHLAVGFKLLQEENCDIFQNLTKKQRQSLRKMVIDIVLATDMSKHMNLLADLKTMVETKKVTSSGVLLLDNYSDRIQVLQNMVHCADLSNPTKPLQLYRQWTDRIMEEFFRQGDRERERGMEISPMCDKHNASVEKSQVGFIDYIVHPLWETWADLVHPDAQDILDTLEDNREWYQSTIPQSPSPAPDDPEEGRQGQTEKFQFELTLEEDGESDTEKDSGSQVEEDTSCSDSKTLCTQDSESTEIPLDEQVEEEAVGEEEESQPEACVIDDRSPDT
For another experiment, the species on record is Homo sapiens. The experiment in a line: Selectivity ratio of IC50 for inhibition of human U937 cells derived PDE4D to inhibition of human U937 cells derived PDE4B.
The target of experiment [3] is T1, 3',5'-cyclic-AMP phosphodiesterase 4B. The experiment in a line: Inhibition of PDE4B in human PBMC assessed as reduction in LPS-induced TNFalpha release preincubated for 30 mins followed by LPS stimulation and measured after 18 hrs by TR-FRET assay. Put shortly:
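Human PBMCs from buffy coats, blood first diluted 1:1 with saline, isolated on Lymphoprep. Compound pre-incubation 30 min, then LPS stimulation for 18 h. IC50 reported.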

The subject of the next experiment is Mus musculus. The experiment in a line: Antiinflammatory activity in LPS induced Swiss albino mouse model of sepsis assessed as inhibition of TNFalpha production at 10 mg/kg, po preincubated for 30 mins followed by LPS stimulation and measured after 90 mins by ELISA relative to control. Conditions: 2 h, time 120 min. Type of experiment: functional. The procedure, abridged: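 Female Swiss albino mice, weight-matched, n = 6 per group, fasted 20 h with water available. Oral dosing in 0.5% Tween 80 / 0.25% sodium carboxymethylcellulose, with vehicle-only controls. 500 µg E. coli LPS (B4) in phosphate buffer given i.p. 30 min later. Retro-orbital bleed 90 min after LPS. Serum spun 4000 rpm for 20 min, held at 4 °C overnight, then TNF-α measured by mouse ELISA kit.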
A general note: An ELISA detects its analyte on a solid surface through an enzyme-linked reagent.

A further experiment deals with Rattus norvegicus. Nature of the experiment: Antiinflammatory activity in LPS induced Sprague-Dawley rat model of asthma and COPD assessed as inhibition of neutrophilia at 10 mg/kg, po preincubated for 30 mins followed by LPS stimulation and measured after 6 hrs relative to control. Type of experiment: functional. Conditions: time 6.5 hrs. Put shortly: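 Male Sprague Dawley rats, acclimatized one week and randomized by body weight, n = 6 per group. Compound given orally, suspended in 0.25% sodium carboxymethylcellulose, half an hour before LPS exposure. Bronchoalveolar lavage done 6 h after LPS. Total cell count and differential leukocyte count compared with control.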

T1 sequence (Q07343 whole entry): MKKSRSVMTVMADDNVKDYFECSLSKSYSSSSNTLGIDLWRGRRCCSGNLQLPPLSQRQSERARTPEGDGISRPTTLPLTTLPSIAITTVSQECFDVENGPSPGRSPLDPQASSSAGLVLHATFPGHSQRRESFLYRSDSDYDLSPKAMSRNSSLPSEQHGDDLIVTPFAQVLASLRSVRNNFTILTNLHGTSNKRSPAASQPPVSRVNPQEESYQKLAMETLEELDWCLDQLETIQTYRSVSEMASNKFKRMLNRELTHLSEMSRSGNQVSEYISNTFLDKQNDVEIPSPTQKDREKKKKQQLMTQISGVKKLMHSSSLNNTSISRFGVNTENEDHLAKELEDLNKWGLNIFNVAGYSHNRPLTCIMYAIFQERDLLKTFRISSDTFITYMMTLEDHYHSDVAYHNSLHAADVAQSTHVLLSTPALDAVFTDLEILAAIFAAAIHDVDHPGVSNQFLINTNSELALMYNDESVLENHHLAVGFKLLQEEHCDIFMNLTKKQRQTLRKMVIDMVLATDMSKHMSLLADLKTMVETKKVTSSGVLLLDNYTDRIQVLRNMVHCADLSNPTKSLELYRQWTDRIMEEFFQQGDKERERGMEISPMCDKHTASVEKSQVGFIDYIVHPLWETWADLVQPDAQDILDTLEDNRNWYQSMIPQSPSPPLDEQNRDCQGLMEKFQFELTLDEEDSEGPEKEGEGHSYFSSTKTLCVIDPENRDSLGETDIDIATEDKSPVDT

Consider `N#C/N=C1/SCCN1C(=O)c1coc(-c2ccc(F)cc2)n1`, for which the IC50 (as a rule, the midpoint of a concentration-inhibition curve) came to 6.8 µM in experiment [1], 45.9 µM in experiment [2] and 22.1 µM in experiment [3]. Moreover, the Ratio IC50 in the experiment listed under Homo sapiens was determined as 6.75.

Take `N#C/N=C1/SCCN1C(=O)c1coc(-c2ccc(Cl)cc2)n1`: the results for the half-inhibitory concentration (IC50) in experiment [1], in experiment [2] and in experiment [3] were 3.6 µM, 26.8 µM and 27.2 µM, respectively. Moreover, the Ratio IC50 in the experiment listed under Homo sapiens is 7.44.

For the compound `N#C/N=C1/SCCN1C(=O)c1ccc(-c2ccccc2F)o1`, the 50% inhibitory concentration (IC50) in experiment [1] worked out at 62.4 µM; in experiment [3], 110 µM.

Turning to `Cc1ccc(-c2ccc(C(=O)N3CCS/C3=N/C#N)o2)cc1`, the figures for the 50% inhibitory concentration (IC50) in experiment [1], in experiment [2] and in experiment [3] were 12.5 µM, 54.3 µM and 41.3 µM, respectively. Besides, the Ratio IC50 in the experiment listed under Homo sapiens came out at 4.34.

In the case of `N#C/N=C1/SCCN1C(=O)c1ccc(-c2ccccc2)o1`, the results for the IC50 in experiment [1] and in experiment [3] were 111 µM and 170 µM, respectively.

Take `N#C/N=C1/SCCN1Cc1ccc(-c2c(F)cccc2F)o1`: the IC50 amounted to 45.7 µM in experiment [1], 160 µM in experiment [2] and 82.3 µM in experiment [3]. In the experiment listed under Homo sapiens, the Ratio IC50 was determined as 3.49.

For `N#C/N=C1/SCCN1C(=O)c1ccc(-c2ccc(Cl)cc2)o1`, the half-maximal inhibitory concentration (IC50) in experiment [1] is 6.6 µM; in experiment [2], 26.4 µM; in experiment [3] it was 35.6 µM. For the same compound, in the experiment listed under Homo sapiens, the Ratio IC50 was 4.

`COc1ccc(C2CNC(=O)C2)cc1OC1CCCC1` (stereo not drawn) [ROLIPRAM]: the figures for the inhibition in vivo at 10 mg/kg with Mus musculus and in the experiment with Rattus norvegicus were 45.3% and 36.8%, respectively.

Consider `N#C/N=C1/SCCN1Cc1ccc(-c2ccc(Br)cc2)o1`, for which the IC50 in experiment [1] was 52.7 µM; in experiment [3] it was 156 µM.

In the case of `N#C/N=C1/SCCN1Cc1ccc(-c2ccc(F)cc2)o1`, the IC50 in experiment [1] is 18.9 µM; in experiment [2], 111 µM; in experiment [3], 45.8 µM. Also, in the experiment listed under Homo sapiens, the Ratio IC50 is 5.85.

Regarding `COc1ccc(-c2ccc(C(=O)N3CCS/C3=N/C#N)o2)cc1`, the half-maximal inhibitory concentration (IC50) in experiment [1] worked out at 2.8 µM; in experiment [2], 18.7 µM; in experiment [3], 15.3 µM. Also, the Ratio IC50 in the experiment listed under Homo sapiens stood at 6.68. Also, the values for the inhibition in vivo at 10 mg/kg with Mus musculus and in the experiment on Rattus norvegicus were 40.5% and 33.8%, respectively.

On to `N#C/N=C1/SCCN1C(=O)c1ccc(-c2cccc(Cl)c2)o1`, for which the IC50 in experiment [1] turned out to be 29.4 µM; in experiment [2], 99.8 µM; in experiment [3] it was 74.3 µM. Further, the Ratio IC50 in the experiment filed under Homo sapiens was 3.39.

In the case of `N#C/N=C1/SCCN1C(=O)c1ccc(-c2cccc(F)c2)o1`, the half-maximal inhibitory concentration (IC50) in experiment [1] is 37.8 µM; in experiment [3] it was 72.6 µM.

As to `N#C/N=C1/SCCN1C(=O)c1coc(-c2cccc(Cl)c2)n1`, the IC50 in experiment [1] amounted to 18.1 µM; in experiment [2], 102 µM; in experiment [3], 62.5 µM. Moreover, the Ratio IC50 in the experiment listed under Homo sapiens amounted to 5.66.

Take `N#C/N=C1/SCCN1C(=O)c1ccc(-c2ccccc2Cl)o1`: the half-inhibitory concentration (IC50) was determined as 62.8 µM in experiment [1] and 123 µM in experiment [3].

Regarding `N#C/N=C1/SCCN1C(=O)c1coc(-c2ccccc2)n1`, the half-maximal inhibitory concentration (IC50) in experiment [1] turned out to be 71.2 µM; in experiment [3], 142 µM.

Turning to `N#C/N=C1/SCCN1Cc1ccc(-c2cccc(F)c2)o1`, the IC50 in experiment [1] is 59.7 µM; in experiment [3], 89.5 µM.

Consider `N#C/N=C1/SCCN1Cc1ccc(-c2ccccc2F)o1`, for which the IC50 worked out at 85.6 µM in experiment [1] and 121 µM in experiment [3].

With `N#C/N=C1/SCCN1Cc1ccc(-c2ccc(Cl)cc2)o1`, the figures for the IC50 in experiment [1], in experiment [2] and in experiment [3] were 15.7 µM, 58.3 µM and 44.2 µM, respectively. For the same compound, in the experiment filed under Homo sapiens, the Ratio IC50 came to 3.71.

For `N#C/N=C1/SCCN1C(=O)c1ccc(-c2ccc(Br)cc2)o1`, the figures for the IC50 in experiment [1] and in experiment [3] were 49.6 µM and 139 µM, respectively.

As for `COc1ccc(-c2ccc(CN3CCS/C3=N/C#N)o2)cc1`, the IC50 in experiment [1] stood at 9.6 µM; in experiment [2] it was 32.8 µM; in experiment [3], 36.8 µM. Also, in the experiment filed under Homo sapiens, the Ratio IC50 came out at 3.42. For the same compound, the inhibition in vivo (as a rule, the share of the control response that was lost under treatment) at 10 mg/kg is 31.2% in the experiment on Mus musculus and 28.7% in the experiment with Rattus norvegicus.

On to `N#C/N=C1/SCCN1C(=O)c1coc(-c2cccc(F)c2)n1`, for which the IC50 in experiment [1] was 27.6 µM; in experiment [3] it was 64.3 µM.

As for `N#C/N=C1/SCCN1Cc1ccc(-c2cccc(Cl)c2)o1`, the half-maximal inhibitory concentration (IC50) came out at 62.8 µM in experiment [1] and 89.7 µM in experiment [3].

For the compound `N#C/N=C1/SCCN1Cc1ccc(-c2ccccc2)o1`, the IC50 in experiment [1] was 162 µM; in experiment [3] it was 199 µM.

Consider `N#C/N=C1/SCCN1C(=O)c1ccc(-c2ccc(F)cc2)o1`, for which the half-maximal inhibitory concentration (IC50) in experiment [1] was determined as 11.3 µM; in experiment [2], 55.7 µM; in experiment [3], 29.8 µM. Moreover, in the experiment filed under Homo sapiens, the Ratio IC50 was determined as 4.93.

For the compound `COc1ccc(-c2nc(C(=O)N3CCS/C3=N/C#N)co2)cc1`, the IC50 in experiment [1] was determined as 1.4 µM; in experiment [2], 15.7 µM; in experiment [3], 11.8 µM. Moreover, the Ratio IC50 in the experiment filed under Homo sapiens stood at 11.2. The results for the inhibition in vivo at 10 mg/kg in the experiment on Mus musculus and in the experiment on Rattus norvegicus were 52.6% and 42.1%, respectively.

As for `Cc1ccc(-c2ccc(CN3CCS/C3=N/C#N)o2)cc1`, the IC50 in experiment [1] is 20.1 µM; in experiment [2] it was 121 µM; in experiment [3] it was 53.9 µM. Also, the Ratio IC50 in the experiment listed under Homo sapiens is 6.04.

Take `N#C/N=C1/SCCN1C(=O)c1coc(-c2ccccc2F)n1`: the IC50 in experiment [1] was 52.8 µM; in experiment [3], 92.8 µM.

Consider `N#C/N=C1/SCCN1C(=O)c1ccc(-c2c(F)cccc2F)o1`, for which the figures for the IC50 in experiment [1], in experiment [2] and in experiment [3] were 22.1 µM, 88.6 µM and 60.1 µM, respectively. Besides, the Ratio IC50 in the experiment listed under Homo sapiens is 4.01.

In the case of `N#C/N=C1/SCCN1Cc1ccc(-c2ccccc2Cl)o1`, the results for the half-inhibitory concentration (IC50) in experiment [1] and in experiment [3] were 102 µM and 149 µM, respectively.

Consider `N#C/N=C1/SCCN1C(=O)c1coc(-c2c(F)cccc2F)n1`, for which the IC50 in experiment [1] was 16.3 µM; in experiment [2], 98.7 µM; in experiment [3], 49.3 µM. Moreover, in the experiment listed under Homo sapiens, the Ratio IC50 came out at 6.06.

As to `N#C/N=C1/SCCN1C(=O)c1coc(-c2ccc(Br)cc2)n1`, the half-inhibitory concentration (IC50) in experiment [1] worked out at 46.7 µM; in experiment [3], 131 µM.

Consider `Cc1ccc(-c2nc(C(=O)N3CCS/C3=N/C#N)co2)cc1`, for which the results for the half-maximal inhibitory concentration (IC50) in experiment [1], in experiment [2] and in experiment [3] were 9.2 µM, 66.9 µM and 35.2 µM, respectively. Further, in the experiment filed under Homo sapiens, the Ratio IC50 was determined as 7.27.

Turning to `N#C/N=C1/SCCN1C(=O)c1coc(-c2ccccc2Cl)n1`, the IC50 in experiment [1] amounted to 40.3 µM; in experiment [3] it was 101 µM.
